KCNQ1 act: potentiators or activators of human KCNQ1 potassium channel | B-score at 10 µM | hit rate 0.35% among 310,000 | CHO-K1 KCNQ1, thallium flux FluxOR fluorescence; hits give high values | P51787;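 active = fluorescence ratio B-score, a plate-corrected score, at least three library SD, with initial intensity B-score within 5 SD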
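Assay system: CHO-K1 cells stably expressing KCNQ1; Medium: assay buffer with matched DMSO; Also added: K+/Tl+ depolarizing stimulus; Dosing: single dose; Timing: dye 90 min, compound 20 min, room temperature; Measured by: kinetic FluxOR thallium fluorescence, 10-s 1-Hz baseline, 110-s post-stimulus read; Read-out: peak-minus-minimum fluorescence over initial fluorescence, negative-control normalized, B-scored.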
KCNK9 inh: inhibitors of human KCNK9 two-pore domain potassium channel; Q9NPC2; HEK293 KCNK9, FluxOR thallium flux fluorescence; hits give low values; B-score at 10 µM; hit rate 1.2% among 310,000; AID 488922;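 active = ratio B-score over 3 SD below the library mean, with starting fluorescence within 5 SD of its mean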;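 note: negative B-score means less thallium flux so channel inhibition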
Target sequence (Q9NPC2 whole entry, looked up, the tested form may be a part): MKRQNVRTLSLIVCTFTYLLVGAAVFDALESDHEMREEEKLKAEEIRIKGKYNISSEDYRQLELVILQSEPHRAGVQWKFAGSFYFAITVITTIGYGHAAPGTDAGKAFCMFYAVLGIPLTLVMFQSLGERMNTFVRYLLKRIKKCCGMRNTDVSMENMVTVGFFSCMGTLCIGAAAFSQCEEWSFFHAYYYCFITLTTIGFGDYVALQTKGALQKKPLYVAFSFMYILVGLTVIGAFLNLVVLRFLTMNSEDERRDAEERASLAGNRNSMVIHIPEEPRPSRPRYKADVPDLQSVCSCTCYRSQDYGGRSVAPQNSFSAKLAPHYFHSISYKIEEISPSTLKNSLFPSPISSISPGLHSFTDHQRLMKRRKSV
hERG rescue: compounds protecting human hERG from proarrhythmic drug block; Q12809; CHO-hERG, FluxOR thallium flux, dofetilide IC70 present; activation (rescue from dofetilide block), less the hit threshold, % at 10 µM; hit rate 0.51% among 310,000;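 active = activation above the mean of controls blocked by dofetilide plus 5 SD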;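 note: thallium influx through hERG after potassium depolarization seen as dye fluorescence rise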
KCNQ1 inh: blocks the human KCNQ1 potassium channel; P51787; CHO-K1 KCNQ1, FluxOR thallium flux fluorescence; hits give high values; B-score at 10 µM; hit rate 1.3% among 310,000; AID 2642;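 active = compounds whose thallium flux B-score, printed positive for inhibition, exceeds three library SD while starting fluorescence stays within three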;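 note: channel opened by potassium depolarization with thallium stimulus after 20 min compound exposure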
KCNK3 block: human KCNK3 channel inhibition, primary screen; O14649; CHO-KCNK3 thallium flux, FluxOR fluorescence; hits give low values; B-score at 10 µM; hit rate 0.84% among 340,000; AID 602410;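 active = B-score under library mean minus 4 SD, starting fluorescence ratio at most library mean plus 5 SD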;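 note: more negative B-score means stronger inhibition of thallium flux through KCNK3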
KCNK9 block conf: confirmation of human KCNK9 potassium channel inhibitors; inhibition, % at 10 µM; HEK293 KCNK9 cells, FluxOR thallium flux fluorescence; AID 492992; hit rate 43% among 4,900; shares compounds with KCNK9 inh;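 active = thallium signal inhibited by more than 5 SD of the compound-free buffer control wells, on both duplicate plates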
Kir2-1 spec: mouse Kir2.1 off-target activity of KCNK9 modulators; shares compounds with KCNK9 inh; Kir2.1 cells, FluxOR thallium flux fluorescence; inhibition, % at 10 µM; hit rate 4% among 4,900;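 active = thallium signal drop more than 5 SD beyond the mean of the no-compound control wells, seen in both duplicate plates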;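 note: signal is fluorescence rise after thallium addition divided by baseline fluorescence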
KCNK9 uninduced: second counter-screen for KCNK9 modulators: effect in non-induced cells; shares compounds with KCNK9 inh; non-induced KCNK9-HEK293, FluxOR thallium flux; inhibition, % at 10 µM; hit rate 40% among 4,900;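 active = thallium signal drop beyond 5 SD of the untreated control mean, on both duplicate plates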
A number is an active result; i = inactive; nt = no result shown. An excerpt weighted towards active compounds, which were near 3.1% of everything screened.

SMILES	KCNQ1 act	KCNK9 inh	hERG rescue	KCNQ1 inh	KCNK3 block	KCNK9 block conf	Kir2-1 spec	KCNK9 uninduced
COC(=O)CSc1nc2c(c(-c3ccc(C)o3)c1C#N)CCCC2	i	i	i	i	i	nt	nt	nt
CCc1nnc(NS(=O)(=O)c2ccc(NC(=O)c3ccc(Cl)cc3)cc2)s1	i	i	i	i	i	nt	nt	nt
Cc1cccc(C(=O)N2CCCC(Nc3ccc(F)c(F)c3)C2)n1 (stereo unspecified)	i	i	i	i	i	nt	nt	nt
CCOc1ccccc1N1CCN(C(=O)c2cc(-c3cccnc3)nc3c(Cl)cccc23)CC1	i	i	i	i	i	nt	nt	nt
O=C(N/N=C/c1cccnc1)c1cc(-c2ccc(Br)cc2)nc2ccccc12	i	i	i	i	i	nt	nt	nt
COc1cccc(C(=O)N(Cc2nc(-c3ccc(C)cc3)no2)C(C)C)c1	i	i	i	i	i	nt	nt	nt
Cc1ccc(NC(=S)NNc2ccc([N+](=O)[O-])cc2S(=O)(=O)Nc2ccccc2C(=O)O)cc1C	i	i	i	i	i	i	i	i
Cc1ccc(C(=O)COC(=O)CSc2cccc3cccnc23)c(C)c1	i	i	i	i	i	i	i	i
CC1CC(C)CN(S(=O)(=O)c2ccc(C(=O)N3CCN(c4ccccc4)CC3)cc2)C1 (stereo unspecified)	i	i	i	i	i	i	i	i
CCC(C)(C)n1nnnc1C(c1ccccc1)N1CCN(C2CCCC2)CC1 (stereo unspecified)	i	i	i	i	i	nt	nt	nt
Cc1ccc(NC(=O)/C=C/c2ccc(S(=O)(=O)N3CCOCC3)cc2)cc1S(=O)(=O)N(C)C	nt	nt	nt	nt	i	nt	nt	nt
O=C(Cc1ccc(Cl)cc1)NNC1CC(=O)N(c2ccc3ccccc3c2)C1=O (stereo unspecified)	i	i	i	i	i	nt	nt	nt
N/C(=N\OC(=O)Cc1ccc(-c2ccccc2)cc1)c1ccncc1	i	i	i	i	i	30%	i	i
NC(=O)C1C(=O)c2ccccc2C1(C[N+](=O)[O-])c1ccccc1 (stereo unspecified)	nt	nt	nt	nt	i	nt	nt	nt
CCOC(=O)C1=CC[C@@H](c2cc(OC)c(OC)c(OC)c2)N(S(=O)(=O)c2ccc(C)cc2)[C@H]1C(=O)OCC	nt	nt	nt	nt	i	nt	nt	nt
CSCc1ccc(C(=O)N2CCCC(Nc3ccc(F)cc3)C2)o1 (stereo unspecified)	i	i	i	i	i	i	33%	i
COc1ccc(C2=NN(C(=O)c3ccccc3)C(c3cccc([N+](=O)[O-])c3)C2)cc1 (stereo unspecified)	i	-18	i	i	i	54%	i	28%
O=C(CC1OC(=O)c2ccccc21)Nc1cc(S(=O)(=O)N2CCOCC2)ccc1OCC(F)(F)F (stereo unspecified)	i	i	i	i	i	nt	nt	nt
CC(C)CCNC(=O)c1c(CSc2ccccc2)noc1C(=O)NCc1ccccc1	i	i	i	i	i	i	i	i
CCCCc1ccc(NS(=O)(=O)c2cccc(C(=O)N3CCNC(=O)C3)c2)cc1	nt	nt	nt	nt	i	nt	nt	nt
N#C/C(=C\c1ccc(O)cc1)C(=O)N1CCCC1	i	i	i	i	i	nt	nt	nt
C=CCN(c1ccccc1)S(=O)(=O)c1cccc(C(=O)N(CC)CC(=O)Nc2c(F)cccc2F)c1	i	i	i	i	i	nt	nt	nt
Cc1ccc2nc(-c3ccccc3)c(CN3CCSCC3)n2c1	i	i	i	i	i	nt	nt	nt
CCCCN(C(=O)CSCC(=O)Nc1ccc(C)cc1)c1c(N)n(Cc2ccccc2)c(=O)[nH]c1=O	i	i	i	i	i	nt	nt	nt
COC(=O)C1=C(C(=O)OC)SC(=C2C(=S)C(C)(C)N(C(=O)CC(C)C)c3ccccc32)S1	i	-11	i	i	i	26%	i	32%
SMILES	KCNQ1 act	KCNK9 inh	hERG rescue	KCNQ1 inh	KCNK3 block	KCNK9 block conf	Kir2-1 spec	KCNK9 uninduced
O=C1C(Cc2ccccc2)Nc2ncnc(N3CCN(c4ccccc4)CC3)c2N1Cc1ccc(Cl)cc1 (stereo unspecified)	i	i	i	i	i	nt	nt	nt
O=[N+]([O-])c1ccc(S(=O)(=O)Nc2ccc3c(c2)OCCO3)cc1	i	-8.1	i	i	i	i	i	i
CCOc1ccc(NC(=O)Nc2cc(C(C)C)ccc2C)cc1	i	i	i	i	i	nt	nt	nt
CC1=Nc2cc(C(=O)N3CCCCC3)ccc2Sc2ccc(C)cc21	i	i	i	i	i	i	i	i
Cc1ccc(CN2CCCN(Cc3c(C)cc(C)cc3C)S2(=O)=O)cc1	i	i	i	i	i	i	i	i
CC(=O)N1N=C(c2ccccc2)CC1c1cn(Cc2ccccc2)c2ccccc12 (stereo unspecified)	i	-8.4	i	i	i	38%	i	34%
COc1ccc(NC(=O)c2cnc(SC)nc2)cc1	i	i	i	i	i	nt	nt	nt
CCc1nc(N2CCC(C)CC2)c2oc3ccccc3c2n1	i	-14	i	i	i	46%	i	36%
COCCn1cnc2c1c(=O)[nH]c(=O)n2Cc1ccccc1	i	i	i	i	i	nt	nt	nt
Cc1ccc(CNc2ncc(-c3ccc4c(c3)OCO4)n2C)cc1	i	i	i	i	i	nt	nt	nt
Cc1ccc(S(=O)(=O)N(C)c2ccc(C(=O)N3CCc4ccccc4C3)cc2)cc1	i	i	i	i	i	i	i	i
COc1ccc(NC(=O)c2cc(-c3cccnc3)nc3c(C)c(C)ccc23)c(OC)c1	i	i	i	i	i	i	i	i
CSc1ccc(CN(C)CC(=O)Nc2ccc(C)cc2Br)cc1	i	i	i	i	i	i	i	i
CC(C)c1ccc(NC(=O)C2C3C=CC4(O3)C2C(=O)N(CCCN2CCOCC2)C4C(=O)NC2CCCCC2)cc1 (stereo unspecified)	i	i	i	i	i	nt	nt	nt
CCOC(=O)C1CCCN(Cc2cc(=O)oc3cc(C)c(C(C)C)cc23)C1 (stereo unspecified)	i	-9.2	i	i	i	52%	i	42%
O=c1c2c(c(-c3ccccc3)nn1Cc1ccccc1)CCCC2	i	i	i	i	i	i	i	28%
CC1=CC[C@@]23CCCN2C(=O)CCC[C@H]3C1	nt	nt	nt	nt	i	nt	nt	nt
Cc1nc(SC(C)C(=O)NC2CCCC2)c2ccccc2n1 (stereo unspecified)	nt	nt	nt	nt	i	nt	nt	nt
CCCCOC1CC(c2ccc(OCc3ccc(OC)cc3)c(OC)c2)N(C)O1 (stereo unspecified)	i	i	i	i	i	i	i	i
Cc1cc(NCCOCCO)n2c(nc3ccccc32)c1C#N	i	-14	i	i	i	36%	i	i
Cc1cc(O)c(C(C)C)cc1NC(=O)Nc1cccc2ccccc12	i	i	i	i	i	nt	nt	nt
